Reference: ChEMBL document CHEMBL1123797, “Antianaphylactic benzophenones and related compounds” (1987)

Assays:
[1] = species: Cavia porcellus; experiment: Inhibition of slow reacting substance of anaphylaxis (SRS-A) release from sensitized guinea pig chopped lung upon antigen challenge at 10 ug/mL; type: functional
Summary of the method: (§1)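 Guinea pigs sensitized to ovalbumin; lungs taken 3 weeks later, perfused with Tyrode, chopped into 0.5-mm cubes. 100-mg aliquots in Tyrode were preincubated 5 min at 37 °C, then compound or Tyrode and ovalbumin (5 mg in 0.1 mL) were added. Incubation was 15 min at 37 °C with rocking, and supernatant was bioassayed. Unchallenged control gave spontaneous release. Values are % inhibition, mean of ≥4 samples; Student's t-test.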

[2] = tested on: Cavia porcellus; experiment: Time of dosing of compound before antigen challenge in conscious sensitized guinea pig at 50 mg/kg po dose; type: functional
Summary of the method: (§2)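 Modified Herxheimer test in conscious sensitized guinea pigs, 4-5 per group. Compound was given orally at 25, 50 or 100 mg/kg 2 or 4 h before antigen challenge. Some groups also received mepyramine 0.5 mg/kg sc 0.5 h before challenge. D = mean collapse time of treated/untreated controls; M+D = mean collapse time of compound+mepyramine/mepyramine-dosed controls.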

[3] = tested on: Cavia porcellus; experiment: Mean collapse time after pretreatment with compound divided by mean collapse time of untreated control animals at 25 mg/kg po dose; type: functional; summary of the method: as §2
[4] = tested on: Cavia porcellus; experiment: Mean collapse time after pretreatment with compound and mepyramine divided by mean collapse time of mepyramine-dosed control animals at 25 mg/kg po dose; type: functional; summary of the method: as §2
[5] = tested on: Cavia porcellus; experiment: Effect on bronchospasm in conscious sensitized guinea pig upon antigen challenge (herxheimer) at 25 mg/kg po dose; type: functional, Bronchiole; summary of the method: as §2
[6] = tested on: Cavia porcellus; experiment: Mean collapse time after pretreatment with compound divided by mean collapse time of untreated control animals at 100 mg/kg po dose; type: functional; summary of the method: as §2
[7] = species: Homo sapiens; experiment: Inhibition of Slow reacting substance of anaphylaxis (SRS-A) mediator release form passively sensitized human lung upon antigen challenge at 1 ug/mL dose; type: functional
Summary of the method: (§3)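 Healthy human lung from carcinoma surgery was chopped into 0.5-mm cubes and passively sensitized 18 h at 18 °C with atopic serum from cocksfoot-pollen-allergic patients. Tissue was preincubated 5 min with compound, challenged with pollen extract (0.1 mL, 1000 noon units) and incubated as for guinea pig lung. Supernatant was bioassayed on guinea pig ileum, with mepyramine-treated (0.4 μg/mL) ileum for SRS-A. Values are % inhibition of mediator release.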

[8] = species: Cavia porcellus; experiment: Inhibition of histamine release from sensitized guinea pig chopped lung upon antigen challenge at 10 ug/mL.; type: functional; summary of the method: as §1
[9] = tested on: Cavia porcellus; experiment: Mean collapse time after pretreatment with compound and mepyramine divided by mean collapse time of mepyramine-dosed control animals at 100 mg/kg po dose; type: functional; summary of the method: as §2
[10] = tested on: Cavia porcellus; experiment: Time of dosing of compound before antigen challenge in conscious sensitized guinea pig at 100 mg/kg po dose; type: functional; summary of the method: as §2
[11] = species: Homo sapiens; experiment: Inhibition of Slow reacting substance of anaphylaxis (SRS-A) mediator release form passively sensitized human lung upon antigen challenge at 10 ug/mL dose; type: functional; summary of the method: as §3
[12] = species: Homo sapiens; experiment: Inhibition of Histamine mediator release form passively sensitized human lung upon antigen challenge at 10 ug/mL dose; type: functional; summary of the method: as §3
[13] = species: Homo sapiens; experiment: Inhibition of Histamine mediator release form passively sensitized human lung upon antigen challenge at 1 ug/mL dose; type: functional; summary of the method: as §3
[14] = tested on: Cavia porcellus; experiment: Time of dosing of compound before antigen challenge in conscious sensitized guinea pig at 25 mg/kg po dose; type: functional; summary of the method: as §2
[15] = tested on: Cavia porcellus; experiment: Mean collapse time after pretreatment with compound divided by mean collapse time of untreated control animals at 50 mg/kg po dose; type: functional; summary of the method: as §2
[16] = tested on: Cavia porcellus; experiment: Mean collapse time after pretreatment with compound and mepyramine divided by mean collapse time of mepyramine-dosed control animals at 50 mg/kg po dose; type: functional; summary of the method: as §2
[17] = tested on: Cavia porcellus; experiment: Mean collapse time after pretreatment with compound and mepyramine divided by mean collapse time of mepyramine-dosed control animals at 2 mg/kg po dose; type: functional
[18] = tested on: Cavia porcellus; experiment: Mean collapse time after pretreatment with compound divided by mean collapse time of untreated control animals at 2 mg/kg po dose; type: functional
[19] = tested on: Cavia porcellus; experiment: Time of dosing of compound before antigen challenge in conscious sensitized guinea pig at 2 mg/kg po dose; type: functional
[20] = species: Cavia porcellus; experiment: Inhibition of slow reacting substance of anaphylaxis (SRS-A) release from sensitized guinea pig chopped lung upon antigen challenge.; type: functional; summary of the method: as §1
[21] = species: Cavia porcellus; experiment: Compound was tested for the inhibition of histamine release from sensitized guinea pig chopped lung upon antigen challenge at 10 ug/mL; type: functional; summary of the method: as §1
[22] = species: Homo sapiens; experiment: Inhibition of Slow reacting substance of anaphylaxis (SRS-A) mediator release form passively sensitized human lung upon antigen challenge at 10(ug/mL) dose:; type: functional; summary of the method: as §3
[23] = species: Homo sapiens; experiment: Inhibition of Histamine mediator release form passively sensitized human lung upon antigen challenge at 10(ug/mL) dose:; type: functional; summary of the method: as §3

`CCc1ccc(OC)c(C(O)c2ccc(Cl)cc2)c1` (centres undefined) gave an Inhibition [1] of 14%, a Time ([2]; dose 25 mg/kg, in the assay text read “at 25 mg/kg po dose” for “at 50 mg/kg po dose”) of 2 h and an Activity [3] of 0.8. The Activity [4] was 2.7.
For `CCc1ccc(O)c(C(=O)c2ccc(Cl)cc2)c1`, the Inhibition [1] was 51%, the “Time of dosing before antigen challenge.” value [5] was 4 h and the Activity [6] was 1.4. For the same compound, the Inhibition [7] was 74%, the Inhibition [8] was 3% and the Activity [9] was 1.8. The Time [10] was 2 h, the Inhibition [11] was 100% and the Inhibition [12] was 0%. It also gave an Activity [3] of 0.8, an Activity [4] of 2.7 and an Inhibition [13] of 0%.
`CCc1ccc(O)c([S+]([O-])c2ccc(Cl)cc2)c1` (centres undefined) showed a Time [14] of 4 h, an Inhibition [1] of 48% and an Inhibition [7] of 69%. It also gave an Inhibition [8] of 26%, an Activity [15] of 1 and an Activity [16] of 1.7. For the same compound, the Time ([2]; dose 50 mg/kg) was 2 h, the Inhibition [11] was 99% and the Inhibition [12] was 31%. It also gave an Activity [3] of 1.3, an Activity [4] of 1.7 and an Inhibition [13] of 0%.
`CN1CCC(=C2c3ccccc3CC(=O)c3sccc32)CC1` [KETOTIFEN] showed an Inhibition [1] of 38%, an Activity [17] of 3.1 and an Inhibition [7] of 51%. The Inhibition [8] was 37%, the Inhibition [11] was 100% and the Activity [18] was 4.2. For the same compound, the Inhibition [12] was 23%, the Time [19] was 2 h and the Inhibition [13] was 0%.
`CCc1ccc(O)c(S(=O)(=O)c2ccc(Cl)cc2)c1` showed an Inhibition [20] of 19%.
For `CCc1ccc(O)c(C(=O)c2ccsc2)c1`, the Inhibition [1] was 26%, the Activity [15] was 0.8 and the Activity [16] was 2.3. It also gave a Time ([2]; dose 50 mg/kg) of 2 h and an Inhibition [21] of 37%.
`CCc1ccc(O)c(C(=O)c2cccs2)c1` gave an Inhibition [1] of 59%, an Inhibition [7] of 55% and an Inhibition [8] of 0%. The Activity [15] was 0.7, the Activity [16] was 1.6 and the Time ([2]; dose 50 mg/kg) was 2 h. The Inhibition [11] was 67%, the Inhibition [12] was 0% and the Inhibition [13] was 0%.
Compound `C=C(c1ccc(C)cc1)c1cc(CC)ccc1O` has an Inhibition [1] of 0%, an Inhibition [22] of 84% and an Activity [15] of 1. It also gave an Activity [16] of 3.5 and an Inhibition [23] of 0%.
With `CCc1ccc(O)c(S(=O)(=O)c2ccccc2)c1` the Inhibition [20] was 0%.
For `CCc1ccc(C(=O)c2ccc(F)cc2)c(O)c1`, the Inhibition [1] was 5%, the Activity [6] was 1.2 and the Activity [15] was 1.3. The Activity [16] was 2.8, the Activity [9] was 2.3 and the Time [10] was 2 h.
